From ChEMBL document CHEMBL1135395, “Design and synthesis of potent nonpeptidic farnesyltransferase inhibitors based on a terphenyl scaffold” (J Med Chem, 2002)
pIC50: −log10 of the molar value.

Experiments:
[1] = biological target: Protein farnesyltransferase (Homo sapiens, UniProt P49354+P49356); assay: Inhibition of farnesyltransferase from human Burkitt lymphoma (Daudi) cells
Procedure, shortened: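 Partially purified enzyme from Daudi cells was incubated with [3H]FPP and recombinant H-Ras-CVLS at a range of inhibitor concentrations for 30 min at 37 °C. IC50 was determined.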

[2] = biological target: Geranylgeranyl transferase type I (Homo sapiens, UniProt P49354+P53609); assay: Inhibition of partially purified Geranylgeranyl transferase type I (GGTase-I) from human Burkitt lymphoma (Daudi) cells
Procedure, shortened: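 Partially purified enzyme from Daudi cells was incubated with [3H]GGPP and recombinant H-Ras-CVLL at a range of inhibitor concentrations for 30 min at 37 °C. The reaction was stopped and filtered on glass fiber filters to separate free from Ras-bound label.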

Row | Compound | pIC50 [1] | pIC50 [2]
1 | O=C(O)c1cccc(-c2ccc(NCc3ccc(S)cc3)cc2-c2ccccc2)c1 | < 5.00 | < 5.00
2 | Cc1cccc(-c2ccc(NC[C@@H](N)CS)cc2)c1 | 6.11 | < 4.00
3 | COC(=O)c1cccc(-c2ccc(NCc3ccccc3S)cc2-c2ccccc2)c1 | < 5.00 | < 5.00
4 | O=C(O)c1cccc(-c2ccc(NCc3cccc(S)c3)cc2-c2ccccc2)c1 | < 5.00 | < 5.00
5 | COc1cc(NC[C@@H](N)CS)ccc1-c1cccc(C(=O)O)c1 | 7.43 | 4.46
6 | N[C@@H](CS)CNc1ccc(-c2cccc(C(=O)O)c2)cc1 | 6.82 | 4.05
7 | COC(=O)c1cccc(-c2ccc(NC[C@@H](N)CS)cc2)c1 | 6.03 | 4.00
8 | CSCC[C@H](NC(=O)c1ccc(NC[C@@H](N)CS)cc1)C(=O)O | 6.82 | –
9 | O=C(CCS)Nc1ccc(-c2cccc(C(=O)O)c2)c(-c2ccccc2)c1 | 5.42 | < 5.00
10 | O=C(O)c1cccc(-c2ccc(NC(=O)c3cccc(S)c3)cc2-c2ccccc2)c1 | < 5.00 | < 5.00
11 | N[C@@H](CS)CNc1ccc(-c2cccc(C(=O)O)c2)c(-c2ccccc2)c1 | 7.70 | 6.19
12 | COC(=O)c1cccc(-c2ccc(NC(=O)c3cccc(S)c3)cc2-c2ccccc2)c1 | < 5.00 | < 5.00
13 | N[C@@H](CS)CNc1ccc(-c2ccccc2)cc1 | 5.92 | < 4.00
14 | N[C@@H](CS)CNc1ccc(-c2cccc(C3N=NN=N3)c2)cc1 | 7.52 | 5.36
15 | COC(=O)c1cccc(-c2ccc(NC(=O)CCS)cc2-c2ccccc2)c1 | < 5.00 | < 5.00
16 | O=C(O)c1cccc(-c2ccc(NCc3cnc[nH]3)cc2-c2ccccc2)c1 | 5.64 | 5.30
17 | COC(=O)c1cccc(-c2ccc(NCc3c[nH]cn3)cc2-c2ccccc2)c1 | < 5.00 | < 5.00
18 | CCCOc1cc(NC[C@@H](N)CS)ccc1-c1cccc(C(=O)O)c1 | 7.39 | 5.62

The remaining lines, values ahead:

Row | pIC50 [1] | pIC50 [2] | Compound
19 | 6.42 | 5.16 | COC(=O)c1cccc(-c2ccc(NCc3cncn3Cc3ccc(C#N)cc3)cc2-c2ccccc2)c1
20 | < 5.00 | < 5.00 | COC(=O)c1cccc(-c2ccc(NCc3cccc(S)c3)cc2-c2ccccc2)c1
21 | 6.51 | 5.23 | COC(=O)c1cccc(-c2ccc(NCc3cncn3Cc3ccc([N+](=O)[O-])cc3)cc2-c2ccccc2)c1
22 | – | 5.15 | Nc1ccc(Cn2cncc2CNc2ccc(-c3cccc(C(=O)O)c3)c(-c3ccccc3)c2)cc1
23 | 5.25 | < 5.00 | COC(=O)c1cccc(-c2ccc(NCc3cncn3Cc3ccc(N)cc3)cc2-c2ccccc2)c1
24 | < 5.00 | < 5.00 | COC(=O)c1cccc(-c2ccc(NCc3ccc(S)cc3)cc2-c2ccccc2)c1
25 | 6.37 | 5.36 | N#Cc1ccc(Cn2cncc2CNc2ccc(-c3cccc(C(=O)O)c3)c(-c3ccccc3)c2)cc1
26 | 6.35 | 5.41 | O=C(O)c1cccc(-c2ccc(NCc3cncn3Cc3ccc([N+](=O)[O-])cc3)cc2-c2ccccc2)c1
